From ChEMBL document CHEMBL4431328, “Development of a Single-Chain Peptide Agonist of the Relaxin-3 Receptor Using Hydrocarbon Stapling” (J Med Chem, 2016) come the findings set out here.

The source made the active and inactive calls. The calls are words filed in the database; no cut-off is given here. Where a SMILES comes first, the peptide text is derived from it. Bridges are numbered along the chain shown (N, C = ends). [ ]: non-standard residue; d: D form. S5 = C=CCCC[C@](C)(N)C(=O)O Bounds are passed on as bounds.

Data set [1] addresses T1, Relaxin-3 receptor 1 (Homo sapiens, UniProt Q9NSD7).
T1 sequence (Q9NSD7 whole entry): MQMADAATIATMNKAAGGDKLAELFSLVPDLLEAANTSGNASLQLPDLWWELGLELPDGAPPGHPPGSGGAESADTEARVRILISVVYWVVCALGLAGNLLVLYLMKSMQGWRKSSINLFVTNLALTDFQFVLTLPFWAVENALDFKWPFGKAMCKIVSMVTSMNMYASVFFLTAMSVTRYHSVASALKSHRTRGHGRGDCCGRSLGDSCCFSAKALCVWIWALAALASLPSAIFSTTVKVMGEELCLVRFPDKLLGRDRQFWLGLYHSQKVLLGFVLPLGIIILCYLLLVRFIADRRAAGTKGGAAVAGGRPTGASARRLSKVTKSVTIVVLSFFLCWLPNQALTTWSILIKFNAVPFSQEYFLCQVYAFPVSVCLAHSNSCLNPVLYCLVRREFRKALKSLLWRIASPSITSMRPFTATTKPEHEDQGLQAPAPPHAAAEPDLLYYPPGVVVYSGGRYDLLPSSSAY
Kind of data set: Agonist activity at human RXFP3 receptor expressed in CHOK1 cells cotransfected with beta-galactosidase assessed as inhibition of forskolin-stimulated cAMP by beta-galactosidase reporter gene assay. The format is functional, cell-based.

Data set [2] has as its target T2, Relaxin-3 receptor 2 (Homo sapiens, UniProt Q8TDU9). Put plainly: Agonist activity at human RXFP4 receptor expressed in CHOK1 cells cotransfected with beta-galactosidase assessed as inhibition of forskolin-stimulated cAMP by beta-galactosidase reporter gene assay. It is filed as functional, cell-based. For orientation: In a reporter assay the amount or activity of a reporter protein is the signal.

In data set [3] the target is T2, Relaxin-3 receptor 2. Kind of data set: Displacement of Eu-INSL5 from human RXFP4 receptor expressed in CHOK1 cells by time-resolved fluorescent whole cell binding assay. It is filed as cell-based.
Data set [4] concerns the target T3, Relaxin receptor 1 (Homo sapiens, UniProt Q9HBX9).
T3 sequence (Q9HBX9 whole entry): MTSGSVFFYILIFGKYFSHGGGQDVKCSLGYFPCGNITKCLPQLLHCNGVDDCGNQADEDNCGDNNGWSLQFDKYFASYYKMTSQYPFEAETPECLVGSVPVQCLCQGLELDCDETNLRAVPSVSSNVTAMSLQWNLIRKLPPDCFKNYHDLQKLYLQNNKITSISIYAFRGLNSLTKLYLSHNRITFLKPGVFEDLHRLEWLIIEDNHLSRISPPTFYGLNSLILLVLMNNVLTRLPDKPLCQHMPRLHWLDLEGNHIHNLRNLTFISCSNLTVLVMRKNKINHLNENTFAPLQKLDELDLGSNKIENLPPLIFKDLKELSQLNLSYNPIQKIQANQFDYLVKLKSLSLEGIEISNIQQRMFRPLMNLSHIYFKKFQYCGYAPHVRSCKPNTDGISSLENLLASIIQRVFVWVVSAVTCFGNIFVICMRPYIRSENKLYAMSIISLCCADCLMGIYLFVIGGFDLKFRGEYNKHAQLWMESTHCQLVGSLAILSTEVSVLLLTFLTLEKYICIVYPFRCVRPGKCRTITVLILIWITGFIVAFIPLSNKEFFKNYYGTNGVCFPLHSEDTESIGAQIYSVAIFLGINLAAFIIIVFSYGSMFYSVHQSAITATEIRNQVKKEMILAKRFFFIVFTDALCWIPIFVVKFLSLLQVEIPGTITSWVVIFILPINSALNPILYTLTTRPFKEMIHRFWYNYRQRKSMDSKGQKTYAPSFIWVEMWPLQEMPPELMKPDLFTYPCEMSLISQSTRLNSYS
Kind of data set: (§1) Agonist activity at RXFP1 receptor (unknown origin) expressed in HEK-293T cells cotransfected with beta-galactosidase assessed as cAMP activation by beta-galactosidase reporter gene assay. The format is functional, cell-based. The gist of the method: (§2)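 Tested for RXFP1 activation at concentrations up to 10 µM, alongside the […] as a reference.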

Data set [5] deals with T4, Relaxin receptor 1 (Homo sapiens) (UniProt Q9HBX9).
T4 sequence (whole entry): T3 sequence (Q9HBX9 whole entry)
Put plainly: Agonist activity at RXFP1 receptor (unknown origin) expressed in HEK-293T cells cotransfected with beta-galactosidase assessed as cAMP activation at 10 uM by beta-galactosidase reporter gene assay. The format is functional, cell-based. A digest of the protocol: as §2

For data set [6], the target named is T1, Relaxin-3 receptor 1. Put plainly: Displacement of Eu-H3/15 from human RXFP3 receptor expressed in CHOK1 cells by time-resolved fluorescent whole cell binding assay. The format is cell-based.
The test system of data set [7] is Rattus norvegicus. Kind of data set: Induction of food intake in satiated Sprague-Dawley rat at 1 nmol, icv during early light phase measured after 1 hr post dose. It is filed as functional, organism-based.
Data set [8] has as its target T4, Relaxin receptor 1 (Homo sapiens). The data set is described as §1. The format is functional, cell-based. The gist of the method:
as §2

The subject of data set [9] is Rattus norvegicus. Put plainly: Induction of water intake in satiated Sprague-Dawley rat at 1 nmol, icv during early light phase measured after 1 hr post dose. It is filed as functional, organism-based.
Data set [10] is described as follows: Toxicity in satiated Sprague-Dawley rat assessed as behavioral changes at 1 nmol, icv during early light phase measured after 1 hr post dose under home cage condition. To be noted: in vivo, icv_or_intrathecal.
Data set [11] has as its target T1, Relaxin-3 receptor 1. Put plainly: Agonist activity at human RXFP3 receptor expressed in CHOK1 cells assessed as ERK1/2 phosphorylation incubated for 5 mins by alphascreen surefire assay. It is filed as cell-based. A general note: In Alpha technology, singlet oxygen from a donor bead excites a nearby acceptor bead.

T2 sequence (Q8TDU9 whole entry): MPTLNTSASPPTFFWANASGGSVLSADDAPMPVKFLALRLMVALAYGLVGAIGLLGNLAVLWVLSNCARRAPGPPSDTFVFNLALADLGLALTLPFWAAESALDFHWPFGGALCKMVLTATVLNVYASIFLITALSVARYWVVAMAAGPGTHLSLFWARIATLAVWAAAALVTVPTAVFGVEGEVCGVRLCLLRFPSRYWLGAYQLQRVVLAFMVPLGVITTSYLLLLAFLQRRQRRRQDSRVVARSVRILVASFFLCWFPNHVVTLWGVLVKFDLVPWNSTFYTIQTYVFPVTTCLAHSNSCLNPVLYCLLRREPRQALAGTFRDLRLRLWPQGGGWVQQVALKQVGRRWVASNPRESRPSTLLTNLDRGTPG

As for `CC[C@H](C)[C@H](NC(=O)[C@H](Cc1ccccc1)NC(=O)[C@H](CCC(=O)O)NC(=O)[C@H](CCCNC(=N)N)NC(=O)CNC(=O)[C@H](CO)NC(C)=O)C(=O)N[C@@H](CCCNC(=N)N)C(=O)N[C@@H](C)C(=O)N[C@H](C(=O)N[C@H](C(=O)N[C@@H](Cc1ccccc1)C(=O)N[C@H](C(=O)N[C@@H](CO)C(=O)NCC(=O)NCC(=O)N[C@@H](CO)C(=O)N[C@@H](CCCNC(=N)N)C(=O)N[C@@H](Cc1c[nH]c2ccccc12)C(=O)O)[C@@H](C)O)[C@@H](C)CC)C(C)C` (Ac-SGREFIRAVIFTSGGSRW-OH), the concentration for a half-maximal effect (EC50) (commonly the concentration needed to bring the measured effect to its halfway point) was 8710 nM in [1], 2690 nM in data set [2] and more than 10000 nM in [4]. In addition, in data set [3], the Ki – broadly, the equilibrium dissociation constant of an inhibitor or competing ligand from its target – is more than 10000 nM. Besides, the result in data set [5] was inactive.
As to `CC[C@H](C)[C@H](NC(=O)[C@H](Cc1ccccc1)NC(=O)[C@H](CCC(=O)O)NC(=O)[C@H](CCCNC(=N)N)NC(=O)CNC(=O)[C@H](CO)NC(C)=O)C(=O)N[C@@H](CCCNC(=N)N)C(=O)N[C@@H](CCCCN)C(=O)N[C@H](C(=O)N[C@H](C(=O)N[C@@H](Cc1ccccc1)C(=O)N[C@H](C(=O)N[C@@H](CO)C(=O)NCC(=O)NCC(=O)N[C@@H](CO)C(=O)N[C@@H](CCCNC(=N)N)C(=O)N[C@@H](Cc1c[nH]c2ccccc12)C(=O)O)[C@@H](C)O)[C@@H](C)CC)C(C)C` (Ac-SGREFIRKVIFTSGGSRW-OH), the EC50 in data set [1] is 4570 nM; in data set [2], 5890 nM; in [4], more than 10000 nM. In data set [3], this compound showed an inhibitory constant (Ki) of more than 10000 nM. In data set [5], the result was inactive.
Take `CC[C@H](C)[C@@H]1NC(=O)[C@H](Cc2ccccc2)NC(=O)[C@@](C)(NC(=O)[C@H](CCCNC(=N)N)NC(=O)CNC(=O)[C@H](CO)NC(=O)[C@H](CC(C)C)NC(=O)[C@H](CCCNC(=N)N)NC(C)=O)CCC/C=C/CCC[C@@](C)(C(=O)N[C@H](C(=O)N[C@H](C(=O)N[C@@H](Cc2ccccc2)C(=O)N[C@H](C(=O)N[C@@H](CO)C(=O)NCC(=O)NCC(=O)N[C@@H](CO)C(=O)N[C@@H](CCCNC(=N)N)C(=O)N[C@@H](Cc2c[nH]c3ccccc23)C(=O)O)[C@@H](C)O)[C@@H](C)CC)C(C)C)NC(=O)[C@H](CCCNC(=N)N)NC1=O` (Ac-RLSGR[S5]FIR[S5]VIFTSGGSRW-OH; staple (E) 6-10): the values for the EC50 in data set [1], in [2] and in data set [4] were 5.25 nM, 120 nM and more than 10000 nM, respectively. The Ki in data set [3] was 123 nM; in data set [6], 107 nM. Besides, in [5], the outcome was inactive.
Consider `CC[C@H](C)[C@@H]1NC(=O)[C@H](Cc2ccccc2)NC(=O)[C@@](C)(NC(=O)[C@H](CCCNC(=N)N)NC(=O)CNC(=O)[C@H](CO)NC(C)=O)CCC/C=C/CCC[C@@](C)(C(=O)N[C@H](C(=O)N[C@H](C(=O)N[C@@H](Cc2ccccc2)C(=O)N[C@H](C(=O)N[C@@H](CO)C(=O)NCC(=O)NCC(=O)N[C@@H](CO)C(=O)N[C@@H](CCCNC(=N)N)C(=O)N[C@@H](Cc2c[nH]c3ccccc23)C(=O)O)[C@@H](C)O)[C@@H](C)CC)C(C)C)NC(=O)[C@H](CCCNC(=N)N)NC1=O` (Ac-SGR[S5]FIR[S5]VIFTSGGSRW-OH; staple (E) 4-8), for which the EC50 in data set [1] was 3.31 nM; in [2] it was 112 nM; in [11], 0.12 nM. In data set [7], the outcome was Active. Further, the inhibition constant (Ki) in data set [3] is 316 nM; in [6] it was 275 nM. Further, the pEC50 result in [8] is “inactive”. Besides, the result in data set [9] and in data set [5] was inactive. Also, in data set [10], the Activity entry was “Non-Toxic”.
